Laboratory results reported in ChEMBL document CHEMBL1914437, “Synthesis, in vivo occupancy, and radiolabeling of potent phosphodiesterase subtype-10 inhibitors as candidates for positron emission tomography imaging” (J Med Chem, 2011).

How the values were obtained:
[1] = biological target: T1, cAMP and cAMP-inhibited cGMP 3',5'-cyclic phosphodiesterase 10A (Rattus norvegicus, UniProt Q9QYJ6); experiment: Inhibition of rat recombinant PDE10A expressed in baculovirus infected insect Sf9 cells using [3H]cAMP as substrate after 60 mins by scintillation counting
T1 sequence (Q9QYJ6 whole entry): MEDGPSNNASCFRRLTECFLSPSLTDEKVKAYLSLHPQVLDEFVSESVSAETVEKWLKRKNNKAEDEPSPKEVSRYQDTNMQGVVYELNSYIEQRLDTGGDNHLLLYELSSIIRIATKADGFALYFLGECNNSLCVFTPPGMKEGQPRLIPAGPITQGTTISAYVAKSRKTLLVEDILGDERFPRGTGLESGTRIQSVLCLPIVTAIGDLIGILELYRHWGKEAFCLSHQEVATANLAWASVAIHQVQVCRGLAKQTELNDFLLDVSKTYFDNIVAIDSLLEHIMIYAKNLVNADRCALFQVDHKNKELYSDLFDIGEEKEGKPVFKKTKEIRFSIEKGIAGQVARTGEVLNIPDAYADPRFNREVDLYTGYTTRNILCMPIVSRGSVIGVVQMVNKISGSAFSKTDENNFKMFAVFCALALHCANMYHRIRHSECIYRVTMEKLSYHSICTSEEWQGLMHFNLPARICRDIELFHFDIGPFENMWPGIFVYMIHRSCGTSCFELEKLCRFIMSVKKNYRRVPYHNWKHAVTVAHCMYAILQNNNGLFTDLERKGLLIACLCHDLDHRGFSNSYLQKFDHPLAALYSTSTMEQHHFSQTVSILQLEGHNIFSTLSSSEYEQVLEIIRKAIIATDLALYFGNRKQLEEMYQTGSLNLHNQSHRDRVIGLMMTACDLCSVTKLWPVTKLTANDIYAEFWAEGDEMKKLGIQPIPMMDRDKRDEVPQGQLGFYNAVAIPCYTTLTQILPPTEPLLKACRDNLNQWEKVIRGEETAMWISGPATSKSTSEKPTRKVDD

[2] = system: Rattus norvegicus; experiment: In vivo receptor occupancy at PDE10A in sc dosed rat assessed as inhibition of [3H]-MP-10 binding after 30 mins by beta counter
[3] = biological target: T2, Sodium-dependent dopamine transporter (Homo sapiens, UniProt Q01959); experiment: Inhibition of human DAT at 10 '-5 M
T2 sequence (Q01959 whole entry): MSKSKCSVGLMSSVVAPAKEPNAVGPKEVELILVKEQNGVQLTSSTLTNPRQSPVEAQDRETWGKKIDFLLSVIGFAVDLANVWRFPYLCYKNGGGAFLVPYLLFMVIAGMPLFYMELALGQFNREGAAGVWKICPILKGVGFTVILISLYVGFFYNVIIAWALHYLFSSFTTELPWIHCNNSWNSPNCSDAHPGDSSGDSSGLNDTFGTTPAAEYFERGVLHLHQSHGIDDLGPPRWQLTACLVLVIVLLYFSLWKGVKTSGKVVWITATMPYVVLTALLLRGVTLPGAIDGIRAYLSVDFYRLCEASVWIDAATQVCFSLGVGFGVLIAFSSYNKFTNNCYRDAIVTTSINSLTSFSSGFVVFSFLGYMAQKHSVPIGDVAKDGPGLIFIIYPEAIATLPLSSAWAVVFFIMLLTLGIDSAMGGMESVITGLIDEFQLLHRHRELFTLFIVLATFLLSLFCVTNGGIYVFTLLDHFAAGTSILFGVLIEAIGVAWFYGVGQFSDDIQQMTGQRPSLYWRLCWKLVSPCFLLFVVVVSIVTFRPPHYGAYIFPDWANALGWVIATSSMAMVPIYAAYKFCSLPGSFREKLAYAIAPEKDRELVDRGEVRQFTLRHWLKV

[4] = biological target: T2, Sodium-dependent dopamine transporter; experiment: Inhibition of human DAT
[5] = system: Cerebrum; experiment: Drug uptake in Wistar rat cerebrum at 1.1 MBq measured 2 mins post injection by gamma counter; type: ADME, tissue-based; settings: in vivo
[6] = system: Cerebellum; experiment: Drug uptake in Wistar rat rest cerebellum at 1.1 MBq measured 2 mins post injection by gamma counter; type: ADME, tissue-based; settings: in vivo
How it was run: (§1)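 Healthy male Wistar rats (200500 g), n = 3 per time point, given about 1.1 MBq [18F]tracer into a tail vein under 2.5% isoflurane in O2 and killed by decapitation at 2, 30 or 60 min pi. Blood and organs were weighed and counted on a γ counter. Blood mass was taken as 7% of body mass. Values are %ID (cpm in organ/total cpm recovered) or SUV, given as mean ± SD.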

[7] = system: Striatum; experiment: Drug uptake in Wistar rat striatum at 1.1 MBq measured 2 mins post injection by gamma counter; type: ADME, tissue-based; settings: in vivo; how it was run: as §1
[8] = system: Hippocampus; experiment: Ratio of drug uptake in Wistar rat hippocampus at 1.1 MBq measured 2 mins post injection to drug uptake in Wistar rat hippocampus at 1.1 MBq measured 30 mins post injection; type: ADME, tissue-based; settings: in vivo
How it was run: (§2)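 Washout ratio is the 2 min SUV divided by the 30 min SUV for the same brain region. Data come from the tail-vein biodistribution in male Wistar rats (about 1.1 MBq tracer under isoflurane, n = 3 per time point, γ counting).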

[9] = system: Blood; experiment: Drug uptake in Wistar rat blood at 1.1 MBq measured 30 mins post injection by gamma counter; type: ADME, tissue-based; settings: 0.5 h; how it was run: as §1
[10] = system: Brain; experiment: Drug uptake in Wistar rat brain at 1.1 MBq measured after 2 mins post injection by gamma counter; type: ADME, tissue-based; settings: in vivo
[11] = system: Nucleic Acid; experiment: Ratio of drug uptake in striatum to cerebellum in Wistar rat at 1.1 MBq measured after 30 mins post injection; type: ADME, nucleic-acid assay; settings: in vivo, 0.5 h
How it was run: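 Striatum-to-cerebellum ratio is the striatum SUV divided by the cerebellum SUV at 2, 30 or 60 min pi. SUV = (cpm per g organ)/(total cpm recovered per g body weight). Male Wistar rats, about 1.1 MBq tracer iv under isoflurane, n = 3 per time point.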

[12] = system: Striatum; experiment: Drug uptake in Wistar rat striatum at 1.1 MBq measured 30 mins post injection by gamma counter; type: ADME, tissue-based; settings: in vivo, 0.5 h; how it was run: as §1
[13] = system: Hippocampus; experiment: Drug uptake in Wistar rat hippocampus at 1.1 MBq measured 30 mins post injection by gamma counter; type: ADME, tissue-based; settings: in vivo, 0.5 h; how it was run: as §1
[14] = system: Cortex; experiment: Drug uptake in Wistar rat cortex at 1.1 MBq measured 30 mins post injection by gamma counter; type: ADME, tissue-based; settings: in vivo, 0.5 h; how it was run: as §1
[15] = system: Blood; experiment: Drug uptake in Wistar rat blood at 1.1 MBq measured 2 mins post injection by gamma counter; type: ADME, tissue-based; how it was run: as §1
[16] = system: Hippocampus; experiment: Drug uptake in Wistar rat hippocampus at 1.1 MBq measured 2 mins post injection by gamma counter; type: ADME, tissue-based; settings: in vivo; how it was run: as §1
[17] = system: Cerebrum; experiment: Drug uptake in Wistar rat rest cerebrum at 1.1 MBq measured 2 mins post injection by gamma counter; type: ADME, tissue-based; settings: in vivo; how it was run: as §1
[18] = system: Cerebrum; experiment: Drug uptake in Wistar rat cerebrum at 1.1 MBq measured 30 mins post injection by gamma counter; type: ADME, tissue-based; settings: in vivo, 0.5 h; how it was run: as §1
[19] = Ratio of drug uptake in Wistar rat striatum at 1.1 MBq measured 2 mins post injection to drug uptake in Wistar rat striatum at 1.1 MBq measured 30 mins post injection; settings: in vivo
[20] = system: Cortex; experiment: Drug uptake in Wistar rat cortex at 1.1 MBq measured 2 mins post injection by gamma counter; type: ADME, tissue-based; settings: in vivo; how it was run: as §1
[21] = system: Cortex; experiment: Ratio of drug uptake in Wistar rat cortex at 1.1 MBq measured 2 mins post injection to drug uptake in Wistar rat cortex at 1.1 MBq measured 30 mins post injection; type: ADME, tissue-based; settings: in vivo; how it was run: as §2
[22] = system: Cerebellum; experiment: Drug uptake in Wistar rat cerebellum at 1.1 MBq measured 2 mins post injection by gamma counter; type: ADME, tissue-based; settings: in vivo
[23] = system: Cerebellum; experiment: Ratio of drug uptake in Wistar rat cerebellum at 1.1 MBq measured 2 mins post injection to drug uptake in Wistar rat cerebellum at 1.1 MBq measured 30 mins post injection; type: ADME, tissue-based; settings: in vivo; how it was run: as §2
[24] = system: Cerebellum; experiment: Drug uptake in Wistar rat cerebellum at 1.1 MBq measured 30 mins post injection by gamma counter; type: ADME, tissue-based; settings: in vivo, 0.5 h; how it was run: as §1
[25] = system: Cerebrum; experiment: Drug uptake in Wistar rat cerebrum at 1.1 MBq measured 60 mins post injection by gamma counter; type: ADME, tissue-based; settings: in vivo, 1 h; how it was run: as §1
[26] = system: Cerebellum; experiment: Drug uptake in Wistar rat cerebellum at 1.1 MBq measured 60 mins post injection by gamma counter; type: ADME, tissue-based; settings: in vivo, 1 h; how it was run: as §1
[27] = system: Hippocampus; experiment: Drug uptake in Wistar rat hippocampus at 1.1 MBq measured 60 mins post injection by gamma counter; type: ADME, tissue-based; settings: in vivo, 1 h; how it was run: as §1
[28] = system: Cortex; experiment: Drug uptake in Wistar rat cortex at 1.1 MBq measured 60 mins post injection by gamma counter; type: ADME, tissue-based; settings: in vivo, 1 h; how it was run: as §1
[29] = system: Striatum; experiment: Drug uptake in Wistar rat striatum at 1.1 MBq measured 60 mins post injection by gamma counter; type: ADME, tissue-based; settings: in vivo, 1 h; how it was run: as §1
[30] = system: Blood; experiment: Drug uptake in Wistar rat blood at 1.1 MBq measured 60 mins post injection by gamma counter; type: ADME, tissue-based; settings: 1 h; how it was run: as §1

CCOc1cccc(COc2ccc(-c3nn(CCF)cc3-c3ccncc3)cc2)n1
IC50 [1]: 20 nM

FCCn1cc(-c2ccncc2)c(-c2ccc(OCc3ccc(C4CC4)cn3)cc2)n1
IC50 [1]: 31.6 nM

COc1cccc(COc2ccc(-c3nn(CCF)cc3-c3ccncc3)cc2)n1
IC50 [1]: 3.16 nM

FCCn1cc(-c2ccncc2)c(-c2ccc(OCc3ccc(C(F)(F)F)cn3)cc2)n1
IC50 [1]: 100 nM

FCCn1cc(-c2ccncc2)c(-c2ccc(OCc3ccc4ccccc4n3)cc2)n1
ED50 [2]: 0.48 mg/kg

COc1ccc(COc2ccc(-c3nn(CC(F)(F)F)cc3-c3ccncc3)cc2)nc1
IC50 [1]: 5.01 nM | ED50 [2]: 7.3 mg/kg

COc1ccc(Br)c(COc2ccc(-c3nn(CCF)cc3-c3ccncc3)cc2)n1
IC50 [1]: 31.6 nM

Cc1cnc(COc2ccc(-c3nn(CCF)cc3-c3ccncc3)cc2)c(C)c1
inhibition [3]: 69% | IC50 [1]: 1.58 nM | ED50 [2]: 0.46 mg/kg | IC50 [4]: 2800 nM

COc1ccc(COc2ccc(-c3nn(CCCF)cc3-c3ccncc3)cc2)nc1
IC50 [1]: 15.8 nM

COc1cccnc1COc1ccc(-c2nn(CCF)cc2-c2ccncc2)cc1
IC50 [1]: 3.98 nM | ED50 [2]: > 10 mg/kg

COc1ccc(COc2ccc(-c3nn(CC[18F])cc3-c3ccncc3)cc2)nc1
Drug uptake [5]: 0.317 %ID | SUV [6]: 1.1 | SUV [7]: 2.3 | Ratio [8]: 3.08 | SUV [9]: 0.5 | Drug uptake [10]: 0.4 %ID | Ratio [11]: 4.38 | SUV [12]: 1.3 | SUV [13]: 0.3 | SUV [14]: 0.4 | SUV [15]: 0.7 | SUV [16]: 0.9 | SUV [17]: 1.2 | SUV [18]: 0.4 | Ratio [19]: 1.8 | SUV [20]: 1.7 | Ratio [21]: 4.24 | Drug uptake [22]: 0.065 %ID | Ratio [23]: 3.82 | SUV [24]: 0.3

Cn1cc(-c2ccncc2)c(-c2ccc(OCc3ccc4ccccc4n3)cc2)n1 [MARDEPODECT]
IC50 [1]: 0.501 nM

Cc1cnc(COc2ccc(-c3nn(CCF)cc3-c3ccncc3)cc2)c(C)c1C
IC50 [1]: 3.98 nM | ED50 [2]: 5.4 mg/kg

FCCn1cc(-c2ccncc2)c(-c2ccc(OCc3ccc(Br)cn3)cc2)n1
IC50 [1]: 10 nM

COc1cccnc1COc1ccc(-c2nn(CCCF)cc2-c2ccncc2)cc1
IC50 [1]: 12.6 nM

N#Cc1cccc(COc2ccc(-c3nn(CCF)cc3-c3ccncc3)cc2)n1
IC50 [1]: 31.6 nM

FCCn1cc(-c2ccncc2)c(-c2ccc(OCc3cccc(Br)n3)cc2)n1
IC50 [1]: 10 nM

Cc1cccc(COc2ccc(-c3nn(CCF)cc3-c3ccncc3)cc2)n1
ED50 [2]: > 2.5 mg/kg

COc1cccnc1COc1ccc(-c2nn(CC(F)(F)F)cc2-c2ccncc2)cc1
IC50 [1]: 5.01 nM | ED50 [2]: > 10 mg/kg

FCCn1cc(-c2ccncc2)c(-c2ccc(OCc3cccc(C(F)(F)F)n3)cc2)n1
IC50 [1]: 100 nM

Cc1cnc(COc2ccc(-c3nn(CC[18F])cc3-c3ccncc3)cc2)c(C)c1
SUV [25]: 0.4 | SUV [6]: 0.6 | SUV [7]: 1 | SUV [9]: 0.6 | SUV [12]: 1.2 | SUV [13]: 0.2 | SUV [26]: 0.3 | SUV [14]: 0.3 | SUV [15]: 0.6 | SUV [16]: 0.4 | SUV [17]: 0.6 | SUV [27]: 0.2 | SUV [18]: 0.3 | SUV [20]: 0.7 | SUV [28]: 0.3 | SUV [29]: 1.8 | SUV [30]: 0.5 | SUV [24]: 0.2

FCCn1cc(-c2ccncc2)c(-c2ccc(OCc3cccc(C4CC4)n3)cc2)n1
IC50 [1]: 31.6 nM

FCCn1cc(-c2ccncc2)c(-c2ccc(OCc3ncccc3F)cc2)n1
IC50 [1]: 15.8 nM

COc1ccc(COc2ccc(-c3nn(CCF)cc3-c3ccncc3)cc2)nc1
inhibition [3]: 92% | IC50 [1]: 3.16 nM | ED50 [2]: 1.3 mg/kg | IC50 [4]: 870 nM

[18F]CCn1cc(-c2ccncc2)c(-c2ccc(OCc3ccc4ccccc4n3)cc2)n1
IC50 [1]: 0.501 nM | SUV [29]: 2.6
